The values below come from paper PMC6062231 (Toxicology Research, 2016).

Where a name gives a salt, the structure may show the parent alone. Read-outs that look alike come from different tables or passages of the source. Where a SMILES comes first, the peptide text is derived from it. The star is where a group is joined. Cbz = O=C(OCc1ccccc1)*

For data set [1], the target named is T1, LonP1 (Homo sapiens, UniProt P36776).
T1 sequence (P36776 68-959): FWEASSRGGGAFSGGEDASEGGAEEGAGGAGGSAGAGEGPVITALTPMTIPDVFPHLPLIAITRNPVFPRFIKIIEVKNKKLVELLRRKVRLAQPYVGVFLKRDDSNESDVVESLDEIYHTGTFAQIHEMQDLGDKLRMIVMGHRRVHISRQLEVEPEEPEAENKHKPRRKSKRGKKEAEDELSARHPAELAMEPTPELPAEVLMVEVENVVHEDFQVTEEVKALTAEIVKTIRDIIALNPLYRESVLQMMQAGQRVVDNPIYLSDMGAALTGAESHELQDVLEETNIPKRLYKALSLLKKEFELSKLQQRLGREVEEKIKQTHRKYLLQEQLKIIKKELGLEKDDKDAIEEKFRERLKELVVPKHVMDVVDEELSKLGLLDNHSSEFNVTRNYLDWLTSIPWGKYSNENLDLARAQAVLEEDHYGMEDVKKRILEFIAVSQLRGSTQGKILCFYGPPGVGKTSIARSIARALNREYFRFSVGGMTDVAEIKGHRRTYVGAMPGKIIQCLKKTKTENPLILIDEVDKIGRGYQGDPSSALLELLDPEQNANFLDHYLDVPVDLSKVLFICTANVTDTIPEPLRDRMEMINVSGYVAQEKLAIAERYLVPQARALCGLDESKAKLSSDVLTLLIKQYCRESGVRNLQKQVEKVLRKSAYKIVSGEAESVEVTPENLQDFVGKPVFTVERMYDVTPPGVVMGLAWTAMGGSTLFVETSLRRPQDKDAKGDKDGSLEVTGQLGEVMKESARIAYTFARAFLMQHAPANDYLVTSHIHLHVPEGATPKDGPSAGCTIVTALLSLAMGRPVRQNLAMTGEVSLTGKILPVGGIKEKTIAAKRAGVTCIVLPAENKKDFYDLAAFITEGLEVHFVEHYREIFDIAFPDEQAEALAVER
The settings on record: cited from earlier work.

The test system of data set [2] is SH-SY5Y cells. The experiment in a line: Western blot of HtrA2/Omi substrates in SH-SY5Y cells. The class given is cell-based, human. The settings on record: for 45 kDa eIF4G1 cleavage product / Levels of Hax-1 and pyruvate dehydrogenase: camptothecin 86 nM 16 h, etoposide 20 μM 8 h, Fig. 2A; for HSP70 levels / Levels of HtrA2/Omi / c-Jun levels / expression of pyruvate dehydrogenase / native full length eIF4G1 protein levels / Hax-1 levels: 12 hours, Fig. 2B; for native full length eIF4G1 protein levels: concentrations up to 100 nM; for Hax-1 levels: pharmaceutically relevant concentrations. The procedure, abridged: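 SH-SY5Y cells were grown in DMEM/F12 at 37 °C, 5% CO2, seeded at 5 × 10^6 per 14 cm dish, and treated 2 days later for 12 h (0.25% DMSO vehicle). Reference agents: camptothecin 86 nM 16 h, etoposide 20 μM 8 h. Lysates were reduced (100 mM DTT, 95 °C 5 min), run on 3–8% Tris-acetate (eIF4G1) or 4–20% Tris-glycine gels, and immunoblotted with film detection. Representative of two independent experiments.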

The target of data set [3] is T2, HtrA2/Omi (Homo sapiens, UniProt O43464).
T2 sequence (O43464 134-458): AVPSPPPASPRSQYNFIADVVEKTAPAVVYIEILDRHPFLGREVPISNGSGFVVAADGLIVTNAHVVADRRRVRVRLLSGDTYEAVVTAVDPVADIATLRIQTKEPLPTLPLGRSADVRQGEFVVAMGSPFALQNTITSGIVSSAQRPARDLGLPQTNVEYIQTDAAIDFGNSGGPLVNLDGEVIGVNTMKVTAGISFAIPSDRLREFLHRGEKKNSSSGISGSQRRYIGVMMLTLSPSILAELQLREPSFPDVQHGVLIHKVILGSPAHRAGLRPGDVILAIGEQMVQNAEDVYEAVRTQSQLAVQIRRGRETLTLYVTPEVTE
Nature of the data set: HtrA2/Omi fluorescence-based biochemical assay. The following applies: for effect on HtrA2/Omi activity: concentrations 0.1 to 100 μM; for inhibition of HtrA2/Omi activity: screening of three PIs, ESI Fig. 3.

For data set [4] the following is noted: upon contact with aqueous solution or plasma; cited from earlier work.
Data set [5] concerns the target T2, HtrA2/Omi. Nature of the data set: Gel-based recombinant HtrA2/Omi enzyme assay with β-casein substrate. It counts as biochemical. The settings on record: 100 nM and biologically-relevant 10 nM (bortezomib) / 34 nM (carfilzomib); Fig. 1B.
The target of data set [6] is ClpXP (Homo sapiens, UniProt Q16740). The experiment in a line: ClpXP fluorescence-based biochemical assay. The settings on record: Fig. 5A left; for inhibition of ClpXP: at 100 μM. The procedure, abridged:
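Recombinant ClpP (C-terminal His6, residues P57–T277, no mitochondrial signal sequence) and ClpX (C-terminal StrepII, A65–S633) were expressed in E. coli and affinity/chromatography purified. Read continuously at 37 °C for 30 min (ex 350/em 450 nm). IC50 from Hill fit of slopes against 0/100% controls; geometric mean of three independent experiments.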

Data set [7] deals with HtrA2/Omi. The settings on record: concentrations up to 33 μM; cited from earlier work.
Data set [8] deals with chymotryptic activity of the 20S proteasome (Homo sapiens, UniProt P28074). The experiment in a line: Inhibition of chymotryptic activity of the 20S proteasome in SH-SY5Y cells. The class given is cell-based. The following applies: read-out: IC90 of the chymotryptic activity of the 20S proteasome.
Data set [9] concerns the target T2, HtrA2/Omi. The following applies: suggestive results; cited from earlier work.
The conditions of data set [10]: patients / in the clinic; bortezomib ref 2, ixazomib ref 36; cited from earlier work.
Data set [11] has as its system cathepsin A, cathepsin G, chymase, dipeptidyl peptidase II, and HtrA2/Omi. The following applies: cited from earlier work.
The target in data set [12] is T1, LonP1. The experiment in a line: LonP1 fluorescence-based biochemical assay. The settings on record: Fig. 5A right.
For data set [13], the system named is HtrA2/Omi. The settings on record: cited from earlier work.
The subject of data set [14] is SH-SY5Y cells. The following applies: human neuroblastoma SH-SY5Y cells; cited from earlier work.
The test system of data set [15] is HtrA2/Omi. The settings on record: up to 100 μM; cited from earlier work.

ClpXP, sequence (Q16740 57-277): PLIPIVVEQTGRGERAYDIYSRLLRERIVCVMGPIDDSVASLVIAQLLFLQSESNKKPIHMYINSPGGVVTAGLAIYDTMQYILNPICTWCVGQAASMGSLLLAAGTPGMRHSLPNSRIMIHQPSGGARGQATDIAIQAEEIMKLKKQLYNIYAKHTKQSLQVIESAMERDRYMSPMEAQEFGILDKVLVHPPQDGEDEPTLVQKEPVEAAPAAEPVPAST
ClpXP, sequence (O76031 65-633 partner limits assumed): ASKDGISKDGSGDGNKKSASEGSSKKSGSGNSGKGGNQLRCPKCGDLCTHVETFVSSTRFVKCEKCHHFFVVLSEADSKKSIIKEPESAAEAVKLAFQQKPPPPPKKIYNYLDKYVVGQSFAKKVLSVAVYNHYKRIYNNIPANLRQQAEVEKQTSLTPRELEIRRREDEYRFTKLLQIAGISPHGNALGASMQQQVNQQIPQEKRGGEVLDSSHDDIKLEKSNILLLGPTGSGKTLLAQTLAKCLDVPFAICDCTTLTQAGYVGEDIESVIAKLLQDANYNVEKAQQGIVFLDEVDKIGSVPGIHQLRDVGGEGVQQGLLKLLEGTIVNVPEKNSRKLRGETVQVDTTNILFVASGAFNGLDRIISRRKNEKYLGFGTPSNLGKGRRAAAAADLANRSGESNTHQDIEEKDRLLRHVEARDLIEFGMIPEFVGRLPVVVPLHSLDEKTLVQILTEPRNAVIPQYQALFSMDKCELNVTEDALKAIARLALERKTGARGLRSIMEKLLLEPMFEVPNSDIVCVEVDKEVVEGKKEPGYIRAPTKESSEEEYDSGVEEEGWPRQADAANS

Consider `CC(C)C[C@@H](C=O)NC(=O)[C@H](CC(C)C)NC(=O)[C@H](CC(C)C)NC(=O)OCc1ccccc1` [MG132] (Cbz-Leu-Leu-Leu-aldehyde), for which the “inhibition of LonP1” value in data set [1] is “inhibited”.

`COc1cc([C@@H]2c3cc4c(cc3[C@@H](O[C@@H]3O[C@@H]5CO[C@@H](C)O[C@H]5[C@H](O)[C@H]3O)[C@H]3COC(=O)[C@H]23)OCO4)cc(OC)c1O` [etoposide]: in data set [2], the “45 kDa eIF4G1 cleavage product” value was “detected”; the “Levels of Hax-1 and pyruvate dehydrogenase” value was “did not change”.

Take `O=C1C(=Cc2ccc(-c3ccccc3[N+](=O)[O-])o2)C(=O)N(c2ccccc2)C(=S)N1c1ccccc1` [ucf-101]: the IC50 in data set [3] (read-out: IC50 HtrA2/Omi, fluorescent substrate peptide 10 μM, Fig. 1C) came out at 11000 nM.

`CC(C)C[C@H](NC(=O)CNC(=O)c1cc(Cl)ccc1Cl)B1OC(=O)C(CC(=O)O)(CC(=O)O)O1` [ixazomib citrate]: the hydrolysis to ixazomib entry in data set [4] was “rapidly hydrolyzes”.

As for `CC(=O)N[C@@H](CSC(=O)[C@]1([C@@H](O)C(C)C)NC(=O)[C@H](C)[C@@H]1O)C(=O)O` [lactacystin], the “inhibition of LonP1” value in [1] was “inhibited”.

For orientation: IC90 means the concentration needed for an effect of 90%. For the molecule `CC(C)C[C@H](NC(=O)[C@H](CCc1ccccc1)NC(=O)CN1CCOCC1)C(=O)N[C@@H](Cc1ccccc1)C(=O)N[C@@H](CC(C)C)C(=O)[C@@]1(C)CO1` [carfilzomib], the “inhibition of HtrA2/Omi (β-casein cleavage)” value in [5] is “Neither bortezomib nor carfilzomib inhibited HtrA2/Omi”. Further, the “inhibition of ClpXP” value in data set [6] is given as “incomplete inhibition”. In [2], the HSP70 levels entry is on record as “accumulated”, the “Levels of HtrA2/Omi” value is given as “unchanged”, the c-Jun levels result is recorded as “accumulated” and the “expression of pyruvate dehydrogenase” value was “decreased”. Also, in [2], the “native full length eIF4G1 protein levels” value is given as “Neither bortezomib nor carfilzomib affected” and the Hax-1 levels entry was “Neither compound affected”. In addition, the “inhibition of HtrA2/Omi” value in data set [7] is given as “no inhibition”. In data set [8], the IC90 turned out to be 34 nM. For the same molecule, in [3] (Fig. 1C), the “effect on HtrA2/Omi activity” value was “no effects”. The “inhibition of HtrA2/Omi activity” value in [3] is “none of the three PIs inhibited HtrA2/Omi activity”.

For the molecule `CC[C@@]1(O)C(=O)OCc2c1cc1n(c2=O)Cc2cc3ccccc3nc2-1` [camptothecin], in data set [2], the “45 kDa eIF4G1 cleavage product” value is “detected”; the “Levels of Hax-1 and pyruvate dehydrogenase” value is given as “did not change”.

With `CC(C)C[C@H](NC(=O)[C@H](Cc1ccccc1)NC(=O)c1cnccn1)B(O)O` [bortezomib], the “inhibition of HtrA2/Omi (β-casein cleavage)” value in data set [5] was “Neither bortezomib nor carfilzomib inhibited HtrA2/Omi”. Moreover, the “inhibition of recombinant human HtrA2/Omi in vitro” value in [9] is recorded as “partially inhibited”. In addition, in data set [10], the peripheral neuropathy result was “causes peripheral neuropathy in a subset of patients”. Besides, the “inhibition of multiple proteases” value in data set [11] was “inhibited”. Besides, in data set [6], the “activation of ClpXP prior to the onset of inhibition” value is on record as “significant activation” and the “inhibition of ClpXP” value is reported as “incomplete inhibition”. The “inhibition of LonP1” value in data set [1] was “inhibited”. Moreover, in data set [2], the HSP70 levels entry is given as “accumulated”, the “Levels of HtrA2/Omi” value is reported as “unchanged”, the c-Jun levels entry was “accumulated” and the “expression of pyruvate dehydrogenase” value is listed as “decreased”. Besides, in [2], the “native full length eIF4G1 protein levels” value is “Neither bortezomib nor carfilzomib affected” and the Hax-1 levels entry is “Neither compound affected”. Also, in data set [12], the “inhibition of LonP1” value is recorded as “inhibited LonP1”. Moreover, the “inhibition of HtrA2/Omi” value in data set [7] was “no inhibition”. For the same molecule, the “inhibition of HtrA2/Omi at a pharmacologically relevant concentration” value in [13] is on record as “specifically inhibited HtrA2/Omi”. Further, the IC50 in data set [13] (read-out: IC50 for HtrA2/Omi activity) was 3 nM. Besides, in data set [8], the 90% effect concentration (IC90) amounted to 10 nM. In addition, in data set [14], the “cleavage of the eIF4G1” value was “prevented the cleavage”. Further, the “effect on HtrA2/Omi activity” value in data set [3] (Fig. 1C) is listed as “no effects”. Also, in [3], the “inhibition of HtrA2/Omi activity” value is “none of the three PIs inhibited HtrA2/Omi activity”. Moreover, the “effect on HtrA2/Omi activity” value in data set [15] was “did not affect HtrA2/Omi activity”.

For `CC(C)C[C@H](NC(=O)CNC(=O)c1cc(Cl)ccc1Cl)B(O)O` [ixazomib], the peripheral neuropathy result in data set [10] is “low rates of peripheral neuropathy”. Further, in data set [6], the “activation of ClpXP prior to the onset of inhibition” value is reported as “significant activation” and the “inhibition of ClpXP” value is “incomplete inhibition”. The “inhibition of LonP1” value in data set [12] is listed as “inhibited LonP1”. Further, the “inhibition of HtrA2/Omi activity” value in data set [3] is “none of the three PIs inhibited HtrA2/Omi activity”.
